Test results taken from paper PMC11959935 (Acta Pharmaceutica Sinica. B, 2025).

Assays:
GL261 glioma allograft = assay: PET imaging of orthotopic GL261 glioma allograft mouse models; format: in vivo
Summary of the method: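 Mice under isoflurane (1.5%, 0.4 L/min) in a stereotactic frame received mouse GL261 glioma cells (suspension 1 × 10^5 cells/mL) through a drilled hole by Hamilton syringe; controls received PBS. After 10 days, tumours were confirmed by T2-weighted MRI and [18F]FET PET (11.1 MBq), then the radiotracer was given i.v. T/N ratio was lesion SUV over contralateral normal brain.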

epileptic focus = assay: Pilot clinical PET imaging in a patient with temporal lobe epilepsy; format: in vivo, human

SMILES	T/N ratio (GL261 glioma allograft)	SUVmean in epileptic focus (epileptic focus)
N[C@@H](Cc1ccc(OCC[18F])cc1)C(=O)O [[^18F]FET, ^18F-fluoro-ethyl-tyrosine]	1.17 ± 0.02	
CCOC(=O)c1ncn2c1CN(C)C(=O)c1cc([18F])ccc1-2 [[^18F]FMZ]		0.54 ± 0.28
